Screening results: PubChem BioAssay, several laboratories
HCV NS3 hel inh: HCV NS3 helicase inhibition | inhibition, % at 10.9 µM | NS3 helicase DNA unwinding, Cy5 molecular beacon fluorescence | actives 0.56% (n = 290,000);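 active = inhibition above the mean of all tested compounds plus 3 SD, set per campaign, cut at about 35% in these data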;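 also: 0% = DMSO wells and 100% = thioflavine S control wells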
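System: Hepatitis C virus NS3 helicase domain fragment enzyme | Reagent: Annealed dual-labelled DNA beacon duplex, ATP-started | Compound dosing: 10.9 µM single point, 0.8% DMSO | Incubation: 1 h reaction at 25 °C, ATP-initiated | Technique: Cy5 fluorescence | Evaluation: Percent inhibition from t60/t0 fluorescence ratio | Benchmarks: Low DMSO, high thioflavine S at 110 µM | Replication: Singlicate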
SUMO1 PPI mod: alters human SUMO1 binding to SIM partners | inhibition, % at 20 µM | SUMO1 binding to a labelled peptide, TR-FRET, 1 h | actives 0.33% (n = 360,000); in the data active = inhibition above about 37%
DNMT1 inh: DNMT1 (human) enzyme inhibition. P26358. DNMT1 molecular beacon, Hinp1I cleavage, fluorescence. inhibition (reported as % activation of signal), % at 10 µM. actives 0.83% (n = 360,000). AID 588458; in the data active = inhibition above about 50%
DSG3 Ab inh: blocks pemphigus antibody binding to human desmoglein-3. P32926. DSG3-coupled beads, scFv-anti-DSG3-GFP binding, flow cytometry; hits give low values. binding (percent of control), % at 10 µM. actives 0.48% (n = 310,000). AID 588358;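 active = binding more than 3 SD below its plate's average and above zero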;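 also: hits lower antibody fragment binding to DSG3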
UHRF1 MBD2 ctr: UHRF1 methyl-DNA binding inhibition. inhibition, % at 4.4 µM. UHRF1 binding to methylated oligo, TR-FRET. actives 0.75% (n = 370,000); in the data active = inhibition above about 21%;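 also: UHRF1 SRA domain binding a hemimethylated CpG hairpin DNA probe; 0% = median of test compound wells and 100% = reference inhibitor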
MBD2 inh: inhibitors of human MBD2 binding to methylated oligonucleotide. Q9UBB5. TR-FRET. inhibition, % at 4.4 µM. actives 0.31% (n = 370,000). AID 686964; in the data active = inhibition above about 13%
* marks the source's active call; other numbers are inactive results; ? = inconclusive; . = no result shown. Only some compounds are listed: those with a hit (about 2.5% of all), similar ones and a draw of the others.

SMILES	HCV NS3 hel inh	SUMO1 PPI mod	DNMT1 inh	DSG3 Ab inh	UHRF1 MBD2 ctr	MBD2 inh
CCC(C(=O)OCC(=O)Nc1ccc2[nH]c(=O)[nH]c2c1)c1ccccc1 (stereo not given)	.	43*	3	98	3	0
Cc1cccc(NC(=O)c2ccc(S(=O)(=O)NCc3ccco3)cc2)n1	.	2	6	104	30*	3
O=C(Cn1c2ccccc2c(=O)c2ccccc21)Nc1ccccc1F	2	2	12	100	12	-3
NC(=O)c1nc2c([nH]c1=O)CCCC2	.	11	7	104	-3	3
CCCCN1C(=O)NC(NC(=O)C2CC2)(C(F)(F)F)C1=O (stereo not given)	-3	-3	3	106	-2	-2
N#CCNC1CC(=O)N(c2ccc(F)cc2)C1=O (stereo not given)	1	3	-1	96	0	5
O=C(c1cn2ccccc2n1)N1CCCC(Nc2ccc(F)c(F)c2)C1 (stereo not given)	-6	1	-1	104	23*	1
CCCC#Cc1cnc2c(c1)C(=O)N([C@H](C)CO)C[C@H](C)[C@@H](CN(C)C(=O)CCN1CCCCC1)O2	.	0	10	109	24*	12
CNC(=O)c1c(C)nn(-c2ccc(F)c(Cl)c2)c1-c1cc(C)on1	2	4	-4	107	22*	4
Cc1ccc(S(=O)(=O)N2CCCCC2)cc1NC(=O)COC(=O)c1ccc(O)cc1	-2	2	-2	97	34*	-1
CSc1ncc(Cl)c(C(=O)Nc2c(C)cccc2C)n1	7	-1	0	?	-1	-2
CCOc1ccc(C2NC(=O)c3ccccc3O2)cc1OCC (stereo not given)	-8	2	0	117	1	3
COc1ccc(Cc2c(C(C)(C)C)nc3ccc(Cl)cn23)c(C)c1	.	-4	104*	.	-1	-4
Cc1ccccc1N1CCN(Cc2c[nH]c3ccccc23)CC1	-15	-3	-1	109	0	-4
COc1ccc(C(=O)Nc2ccccc2C(=O)NC(Cc2ccc(O)cc2)C(=O)NNC(=O)c2ccc(C)cc2)cc1 (stereo not given)	1	78*	-8	105	-3	7
O=C(Nc1ccc(C(F)(F)F)cc1)N1CCN(C(=O)c2ccco2)CC1	-3	3	2	98	15	1
CC(NC(=O)Nc1cccc([N+](=O)[O-])c1)(C(F)(F)F)C(F)(F)F	-10	-15	0	.	73*	-4
Cc1ccc(C(C(=O)NCc2ccco2)N(C(=O)CNC(=O)c2cccs2)c2ccc(C)cc2)cc1 (stereo not given)	-7	5	-2	104	2	7
COc1ccc(Cc2nnc(NS(=O)(=O)c3ccc([N+](=O)[O-])cc3)s2)cc1	-12	-24	-6	98	0	-6
CCSc1nnc(NC(=O)CSc2nnc(CNC(=O)c3ccc(OC)cc3)o2)s1	5	1	2	-2.6*	4	5
O=C(COC(=O)c1ccc(Cl)c(S(=O)(=O)N2CCOCC2)c1)Nc1ccc2[nH]c(=O)[nH]c2c1	.	84*	-2	101	4	4
Cc1cc(-c2csc(NCc3ccccc3)n2)c(C)n1C	11	-1	75*	.	.	.
COc1ccc2cc(C(=O)NCc3ccco3)c(=Nc3ccc(C(=O)O)cc3)oc2c1	-8	-17	1	.	-9	-4
Nc1ncnc2c(C3OC(CO)C(O)C3O)scc12 (stereo not given)	.	-17	10	88	0	-7
COc1ccc(-c2cc(=O)oc3cc(OCC(=O)Nc4ccccn4)ccc23)cc1	24	43*	-4	72	3	-1
SMILES	HCV NS3 hel inh	SUMO1 PPI mod	DNMT1 inh	DSG3 Ab inh	UHRF1 MBD2 ctr	MBD2 inh
CC1(C)C2CC[C@]3(C)C(CC=C4[C@@H]5C[C@@](C)(CO)[C@@H](O)C[C@]5(C(=O)O)CC[C@]43C)[C@@]2(C)CC[C@@H]1O (stereo not given in full)	.	0	-2	.	.	.
Cc1ccc(CN(C(=O)C(F)(F)F)C(C(=O)NC2CCCCC2)c2ccco2)cc1 (stereo not given)	-12	1	-4	100	0	0
COc1cc(/C=C2/C(=O)NN(c3ccc(Cl)cc3)C2=O)cc(Br)c1O	23	75*	48	111	-2	0
COc1cc2c(cc1NC(C)=O)CCCC2	10	-2	4	86	1	-1
COc1ccc(Cc2c(C(C)(C)C)nc3ccc(C)cn23)c(C)c1	.	-1	10	.	24*	9
COC(=O)c1ccccc1NC(=O)CN1CCC(n2nnc3cc(F)ccc32)CC1	8	-2	6	109	-4	4
O=C(NCCc1cccc(F)c1)C1CCN(S(=O)(=O)c2ccc(F)cc2)CC1	4	4	0	96	2	0
CN(CCC#N)C(=O)COC(=O)/C=C/c1cccs1	3	-16	1	86	4	7
Cc1ccccc1Nc1cc2ccccc2c(=O)[nH]1	10	21	84*	104	.	.
Cc1nc(SCc2nc3c([N+](=O)[O-])cccc3[nH]2)c2oc3ccccc3c2n1	.	8	-17	32*	.	.
COCCn1c(SCC(=O)Nc2ccc3c(c2)OCCO3)nc2ccccc2c1=O	.	4	2	103	5	9
COCCNc1nnc(SCC(=O)NC(=O)c2ccc(Cl)cc2)s1	.	-2	0	99	-2	3
Cc1nc2ccc(S(=O)(=O)NCC(=O)NCCN3CCCCCC3)cc2s1	-20	46*	2	115	0	-5
NS(=O)(=O)c1ccc(NC(=O)CCCCC(=O)Nc2ccc(S(N)(=O)=O)cc2)cc1	-19	6	2	100	3	2
Nc1c(-c2ccccc2)cnc2cc(-c3ccccc3)nn12	1	2	3	80*	0	3
